Only some compounds are listed: those with a hit (about 1% of all), similar ones and a draw of the others.
DNA FID counter: displaces DNA intercalator in HCV helicase counter-screen; DNA fluorescent intercalator displacement, fluorescence; inhibition, % at 7.9 µM; 290,000 tested, 0.17% active; AID 1845; in the data active = inhibition above about 37%;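 note: higher means more ethidium bromide displaced from hairpin DNA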
PvdQ acylase: P. aeruginosa PvdQ acylase inhibition; purified PvdQ acylase, fluorescence plate reader; inhibition, % at 10 µM; 340,000 tested, 0.063% active; in the data active = inhibition above about 30%, passing the limit was not always enough
IMP-1 inh-1: inhibitors of Pseudomonas aeruginosa IMP-1 metallo-beta-lactamase. purified IMP-1, nitrocefin hydrolysis, epi-absorbance fluorescence. inhibition, % at 5.6 µM. 290,000 tested, 0.45% active. AID 1556;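 active = inhibition above the mean plus 3 SD of all compounds in the same screening run, cut at about 4.5% in these data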
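Assay system: purified IMP-1; Quantity: IMP-1 0.2 nM before substrate addition; Medium: HEPES buffer pH 7.1 with ZnSO4 and Brij 35; Incubation: 15 min enzyme–compound preincubation, then 25 min nitrocefin reaction, 25 °C; Signal: fluorescence quenching readout, ex 480/em 530 nm; Controls: DMSO with and without IMP-1; Repeats: singlicate testing.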
RAD54 branch: blocks human RAD54 Holliday junction branch migration. inhibition, % at 10.4 µM. FAM/BHQ fluorescence. 360,000 tested, 0.14% active;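 active = mean normalized replicate activity at least 40 and at least half of replicates scoring 40 or more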;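 note: inhibitors cause a drop in the FAM fluorescence signal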
VIM-2 inh: inhibitors of Pseudomonas aeruginosa VIM-2 metallo-beta-lactamase | inhibition, % at 5.6 µM | purified VIM-2, nitrocefin hydrolysis, epi-absorbance fluorescence | 290,000 tested, 0.89% active;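 active = inhibition above the mean of all tested compounds plus 3 SD, cutoff set per screening run, cut at about 7.5% in these data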;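 note: red hydrolysis product quenches plate fluorescence so inhibitors raise well fluorescence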
IMP-1 inh-2: selectivity counter-screen for VIM-2 inhibitors: IMP-1 metallo-beta-lactamase inhibitors; shares compounds with VIM-2 inh; inhibition, % at 5.6 µM; 1,300 tested, under 10 active; purified IMP-1, nitrocefin hydrolysis, epi-absorbance fluorescence; AID 1856; call rule not given here
VIM-2 FRET inh: counter-screen for VIM-2 inhibitors: epi-absorbance artifacts via FRET. shares compounds with VIM-2 inh. purified VIM-2, CCF2 FRET substrate hydrolysis. inhibition, % at 5.6 µM. 1,300 tested, 23% active;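 active = inhibition above the mean of all tested compounds plus 3 SD, cut at about 19% in these data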
TEM-1 inh: blocks E. coli TEM-1 beta-lactamase in VIM-2 selectivity screen; inhibition, % at 5.6 µM; AID 1866; 1,300 tested, 3% active; Purified TEM-1, nitrocefin hydrolysis, epi-absorbance fluorescence; shares compounds with VIM-2 inh;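 active = inhibition above that campaign's mean inhibition plus 3 SD, cut at about 0.46% in these data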
VIM-2 inh conf: confirmation of P. aeruginosa VIM-2 metallo-beta-lactamase inhibitors; shares compounds with VIM-2 inh; purified VIM-2, nitrocefin hydrolysis, epi-absorbance; inhibition, % at 5.6 µM; 1,300 tested, 96% active; AID 2187;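 active = inhibition of the VIM-2 beta-lactamase enzyme above about 11% from the earlier first-round screen, limit read from the data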
Numbers stand for hits; - = inactive; . = not tested or not shown.

SMILES	DNA FID counter	PvdQ acylase	IMP-1 inh-1	RAD54 branch	VIM-2 inh	IMP-1 inh-2	VIM-2 FRET inh	TEM-1 inh	VIM-2 inh conf
Cc1cc(-c2ccc(/C=N/n3cnnc3)o2)c(C)c([N+](=O)[O-])c1	-	-	-	-	87	-	-	-	91
CC1CCCCC1n1c(-c2cccnc2)n[nH]c1=S (stereo not given)	-	-	-	.	19	-	49	-	32
Cc1cccn2c(=O)c3cc(C(=O)NCC(C)C)sc3nc12	-	-	-	-	14	-	-	-	23
O=C(COc1cc2oc(=O)c3c(c2cc1Cl)CCC3)NCC(O)c1ccccc1 (stereo not given)	-	-	-	-	14	-	-	-	26
COc1ccc(-c2coc3c(C)c4oc(=O)c(CC(=O)O)c(C)c4cc23)cc1	-	-	-	-	16	-	-	-	22
C[C@@H]1CCCCO[C@@H](CN(C)S(=O)(=O)c2ccc(F)cc2)[C@@H](C)CN([C@@H](C)CO)C(=O)c2cc(NC(=O)Nc3ccccc3)ccc2O1	.	.	.	-	.	.	.	.	.
CN1CCN(S(=O)(=O)c2ccc(NC(=S)NC(=O)c3ccccc3)cc2)CC1	-	-	-	-	34	-	-	-	63
O=[N+]([O-])c1nn(-c2ccccc2)n(O)c1=NCc1ccc2c(c1)OCO2	-	-	-	-	-	.	.	.	.
CC(=O)N1[C@@H](CO)[C@@H]2c3ccccc3N(C(=O)c3ccccc3)C[C@@H]21	.	.	.	-	.	.	.	.	.
C[C@H]1CN([C@@H](C)CO)C(=O)CCCn2cc(nn2)CO[C@@H]1CN(C)Cc1cccc(C(=O)O)c1	.	.	.	-	.	.	.	.	.
Cc1ccc(-c2csc(=Nc3cccnc3)n2CCCn2ccnc2)cc1C	-	-	-	.	18	-	-	-	30
Cc1nc(NCCCN2CCOCC2)c2oc3ccccc3c2n1	-	-	-	-	29	-	-	-	35
COc1ccc(CN(C)C[C@@H]2OCCCC[C@@H](C)Oc3ccc(NS(=O)(=O)c4cccs4)cc3C(=O)N([C@@H](C)CO)C[C@H]2C)cc1	.	.	.	-	.	.	.	.	.
O=C(C[C@@H]1CC[C@H](NC(=O)CN2CCOCC2)[C@H](CO)O1)NCCc1ccncc1	.	.	.	-	.	.	.	.	.
CC=Cc1ccc2n(c1=O)C[C@@H]1[C@@H](CO)[C@H](C(=O)OC)N(C(C)=O)[C@H]21 (mixture of isomers)	.	.	.	-	.	.	.	.	.
Cc1ccc(-c2ccc(/C=N\n3cnnc3)o2)c(Br)c1	-	-	-	-	13	-	-	-	24
COc1ccc(NC(=O)Nc2cccc3c2O[C@H](CN(C)C(=O)Nc2cccc4ccccc24)[C@H](C)CN([C@@H](C)CO)C3=O)cc1	.	.	.	-	.	.	.	.	.
CCc1cc(=O)oc2c3c(cc(OCC(=O)NCc4ccncc4)c12)OC(C)(C)CC3	-	-	-	-	16	-	-	-	27
Cc1c(C#N)c(=O)oc2ccc3ccccc3c12	-	-	-	-	31	-	-	-	11
O=[N+]([O-])c1ccc(C23CC4CC(CC(O)(C4)C2)C3)cc1	-	.	-	.	15	-	34	-	22
CCCCc1cn(C[C@H](Cc2ccccc2)NC(=O)N[C@H](CO)CCc2oc(C(C)=O)c(C(=O)OC)c2C(=O)OC)nn1	.	.	.	-	.	.	.	.	.
COc1ccccc1C#Cc1ccc([C@@H]2[C@@H](CO)N3CCCCN(CCC(F)(F)F)C[C@@H]23)cc1	.	.	.	-	.	.	.	.	.
CN1CCc2cc3c(c4c2[C@H]1[C@H](O)c1ccccc1-4)OCO3	97	-	-	99	17	-	-	-	24
C[C@@H]1CN([C@@H](C)CO)C(=O)c2cc(NC(=O)CCC(F)(F)F)ccc2O[C@@H](C)CCCCO[C@H]1CN(C)C(=O)Nc1ccccc1	.	.	.	-	.	.	.	.	.
CC(=O)Oc1ccc(-c2csc(Nc3cccnc3)n2)cc1	-	-	-	-	-	.	.	.	.
SMILES	DNA FID counter	PvdQ acylase	IMP-1 inh-1	RAD54 branch	VIM-2 inh	IMP-1 inh-2	VIM-2 FRET inh	TEM-1 inh	VIM-2 inh conf
CCN(CC)CCOc1cc2c(nn1)Oc1ccccc1N2C	-	-	-	.	18	-	-	-	20
CCn1c(-c2nn(-c3ccccc3)ccc2=O)n[nH]c1=S	-	-	-	.	18	-	34	-	23
CCCn1c(=N)c(S(=O)(=O)c2ccccc2)cc2c(=O)n3cccc(C)c3nc21	-	-	-	-	15	-	-	-	23
Cn1cnc(S(=O)(=O)N2C[C@@H](O)COC[C@@H]3O[C@@H](CC(=O)NC4Cc5ccccc5C4)CC[C@H]32)c1	.	.	.	-	.	.	.	.	.
C[C@H]1CN([C@@H](C)CO)C(=O)Cc2cc(N(C)C)ccc2O[C@@H]1CN(C)C(=O)Nc1cccc2ccccc12	.	.	.	-	.	.	.	.	.
O=C(CN1CCOCC1)N[C@@H]1CC[C@@H](CCNC(=O)C2CCCC2)O[C@@H]1CO	.	.	.	-	.	.	.	.	.
CN(C)CCCNC(=O)C[C@H]1CC[C@H]2[C@H](COc3ccc(NC(=O)c4cccc(F)c4)cc3C(=O)N2C)O1	.	.	.	-	.	.	.	.	.

High-throughput results: PubChem, several laboratories
